The sample as a whole holds a higher share of hits than the screen did.
Hep lipid drop: inhibitors of hepatocyte lipid droplet formation, primary screen, imaging, high-throughput imaging, BODIPY stain | AML12 mouse hepatocytes, oleate lipid droplets | 0.4% of 240,000 active | inhibition, % at 6.5 µM;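 active = lipid droplet intensity inhibited by at least 50%, with more than 500 cells counted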
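System: AML12 hepatocytes (mouse). Probe or stimulus: oleic acid at 100 µM to induce lipid droplet formation. Times: overnight treatment with compound plus oleate. Detection: Image-based BODIPY and DAPI two-channel analysis. Evaluation: percent inhibition of filter-corrected integrated lipid droplet intensity per well.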
T cruzi inh: inhibitors of intracellular T. cruzi growth, primary screen, luminescence, NIH3T3 host cells; T. cruzi beta-gal in NIH3T3, 90 h; inhibition, % (concentration not given with the values); 1.4% of 300,000 active; AID 1885, 2009;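 active = mean inhibition across valid replicates above about 55%, limit read from the data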;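 also: signal also drops with host cell toxicity which is not excluded here; 0% = plate median of DMSO wells and 100% = zero luminescence signal; higher percent means less beta-gal luminescence so fewer parasites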
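Assay system: NIH/3T3 fibroblasts plus reporter T. cruzi. Amount: NIH/3T3 cells, 5,000 per well. Buffer or medium: DMEM, 2% fetal bovine serum. Doses: compound pinned at 50 nL/well, DMSO. Schedule: ≥90 h infection period, 3 h prior cell attachment. Signal: luminescent β-galactosidase signal after 60 min lysis. Read-out: parasite load inhibition, %.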
L major viab: Leishmania major promastigote growth inhibition, primary screen; Leishmania major promastigotes, resazurin fluorescence viability; 9% of 200,000 active; AID 1063, 2008; inhibition, % at 10 µM; in the data active = inhibition above about 50%;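 also: promastigotes grown with compound for 44 hours at 28 °C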
DTT redox prof: compounds producing H2O2 with reducing agent – biochemical, NIH compound library profiling, artefact control for MLSCN library redox annotation, primary screen; activation, % at 10 µM; 0.03% of 200,000 active; DTT-dependent redox cycling H2O2, phenol red/HRP absorbance; 100% = 100 µM peroxide control, 0% = buffer; AID 878, 2007;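 active = activation of at least 50% relative to the plate's high and low controls in the primary single-dose screen; inactive = activation below 50%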;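 also: compound incubated with DTT at 0.8 mM final as the reducing agent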
MPTP block: mitochondrial permeability transition pore inhibitors, primary screen, biochemical, isolated mouse mitochondria, absorbance. 1.4% of 360,000 active. Ca2+ swelling absorbance, 30 min. inhibition, % at 10 µM. AID 602449, 2012;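 active = inhibition of 50% or more, scaled per plate between neutral and stimulator controls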;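 also: 0% = DMSO wells given calcium and 100% = 1 mM EGTA wells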
Rh123 counter: fluorescence retest of MPTP screen hits in isolated mitochondria, single concentration; 78% of 5,000 active; inhibition, % at 10 µM; membrane potential, Rhodamine 123 fluorescence; shares compounds with MPTP block; in the data active = inhibition above about 22%;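 also: 0% = DMSO vehicle and 100% = positive control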
MPTP swell DR: mitochondrial permeability transition pore inhibitors, dose response, biochemical, absorbance, uHTS hits | isolated mitochondria swelling | 58% of 780 active | shares compounds with MPTP block | IC50, µM; in the data active = IC50 below about 20 µM
MPTP counter DR: fluorescent counter-screen in isolated mitochondria, dose response, counter-screen for MPTP inhibitor project, biochemical, fluorescence, uHTS hits; shares compounds with MPTP block; isolated mitochondria counterscreen, fluorescence read-out; IC50, µM; 49% of 780 active; AID 651564, 2012; in the data active = IC50 below about 80 µM
* = called active by the depositor; ! = not confirmed by another sample.

How did COc1cccc(CCN2CCC(CNS(=O)(=O)c3cc(-c4cc(C)no4)ccc3C)CC2)c1 do in these assays?
Hep lipid drop: -10; T cruzi inh: 29; MPTP block: 79*; Rh123 counter: 9; MPTP swell DR: 6.8*; MPTP counter DR: 24*

Results for O=C(Nc1cccc(Cl)c1)NC1CCCCC1 ?
T cruzi inh: 7; L major viab: 17; DTT redox prof: 2; MPTP block: 83*; Rh123 counter: 73*

What do the screens show for `O=C1c2c(O)ccc(O)c2C(=O)c2c(NCCNCCO)ccc(NCCNCCO)c21`?
MPTP block: 106*!; Rh123 counter: -45

How did COc1cccc(NC(=O)Nc2cc(Cl)ccc2C)c1 do in these assays?
Hep lipid drop: -21; T cruzi inh: 15; L major viab: 20; DTT redox prof: -2; MPTP block: 92*; Rh123 counter: 82*

Results for CC(C)C(N)c1csc(NC(=O)Nc2ccc(OC(F)(F)F)cc2)n1 (stereo not drawn) ?
MPTP block: 70*; Rh123 counter: 88*

Results for CC(C)(C)c1ccc(C(=O)N2CCC(C(=O)c3ccccc3)CC2)cc1 ?
Hep lipid drop: 24; T cruzi inh: 9; MPTP block: 0

What do the screens show for `COc1ccc(-c2cc(C(=O)N3CCN(C(c4ccccc4)c4ccccc4)CC3)no2)cc1`?
T cruzi inh: 36; L major viab: 3; DTT redox prof: 3; MPTP block: 2

How did CCOc1ccccc1N(CC(=O)NCCc1ccccc1)C(=O)CCC(=O)Nc1ccccn1 do in these assays?
Hep lipid drop: 2; T cruzi inh: 10; MPTP block: -2

What do the screens show for `Oc1c(Cl)cc(Cl)cc1/C=C/c1ccc2cccc(O)c2n1`?
Hep lipid drop: -18; T cruzi inh: -41; L major viab: 46; DTT redox prof: 0; MPTP block: 98*; Rh123 counter: 74*

Results for NC1=NC(=O)/C(=C/c2cn(Cc3ccccc3)c3ccccc23)S1 ?
Hep lipid drop: 6; T cruzi inh: -20; L major viab: 4; DTT redox prof: 1; MPTP block: 1

What do the screens show for `O=C(COC(=O)C1CC2C=CC1C2)Nc1cccc(S(=O)(=O)N2CCCCC2)c1` (stereo not drawn)?
Hep lipid drop: -2; T cruzi inh: -4; L major viab: 1; DTT redox prof: -1; MPTP block: 59*; Rh123 counter: 38*

Results for CCOc1ccc(C2C(C(=O)Nc3ccccc3)=C(C)N=c3s/c(=C/c4cccc(OCC(=O)O)c4)c(=O)n32)cc1 (stereo not drawn) ?
Hep lipid drop: -4; T cruzi inh: -16; L major viab: -6; DTT redox prof: -1; MPTP block: 0

How did CC(=O)N1N=C(c2ccc(Br)cc2)CC1c1ccc(Br)cc1 (stereo not drawn) do in these assays?
MPTP block: 1

How did COc1ccc(S(=O)(=O)N2CCCCCC2)cc1C(=O)NCc1ccc(C)cc1 do in these assays?
MPTP block: 0

How did COc1ccc(OCc2nnc(NC(=O)Nc3ccc(F)cc3)s2)cc1 do in these assays?
Hep lipid drop: -28; T cruzi inh: -19; L major viab: -9; DTT redox prof: 0; MPTP block: 74*; Rh123 counter: 82*

Results for Cc1ccc2c(c1)c1c(n2CC(O)CNC2CCCCC2)CCCC1 (stereo not drawn) ?
Hep lipid drop: 23; T cruzi inh: 44; L major viab: 101*; DTT redox prof: -1; MPTP block: 80*; Rh123 counter: -20

How did CCc1ccc(Nc2n[n+](-c3ccccc3)c(-c3c(Cl)cccc3Cl)s2)cc1 do in these assays?
Hep lipid drop: -12; T cruzi inh: 59*; MPTP block: 100*; Rh123 counter: 112*

How did Cn1ncc(Cl)c1C(=O)N1CCN(C(=O)c2ccco2)CC1 do in these assays?
Hep lipid drop: 7; T cruzi inh: -3; L major viab: -8; DTT redox prof: 0; MPTP block: 73*; Rh123 counter: -1; MPTP swell DR: >100; MPTP counter DR: >80

Results for O=C(Nc1cc(Sc2ccccn2)cc([N+](=O)[O-])c1)c1cccc(Cl)c1 ?
Hep lipid drop: -8; T cruzi inh: 59*; L major viab: 6; DTT redox prof: 0; MPTP block: 95*; Rh123 counter: 76*

What do the screens show for `O=C(C1=C[C@H](c2csc3ccccc23)C[C@H](OCc2ccc(CO)cc2)O1)N1CCN(Cc2ccccc2)CC1`?
Hep lipid drop: -11; T cruzi inh: 47; L major viab: 21; DTT redox prof: 0; MPTP block: 0

Results for Cc1cccc(C)c1-n1cccc1/C=C1/C(=N)N2C(=NC1=O)SN=C2S(C)(=O)=O ?
Hep lipid drop: 9; T cruzi inh: 2; L major viab: -5; DTT redox prof: -1; MPTP block: 67*; Rh123 counter: 75*

How did O=C(CN1CCCc2ccccc21)NC(=O)NCc1ccco1 do in these assays?
Hep lipid drop: -15; T cruzi inh: -2; L major viab: 11; DTT redox prof: 3; MPTP block: -1

What do the screens show for `CCN=C1SC(CC(N)=O)C(=O)N1CC` (stereo not drawn)?
Hep lipid drop: 13; T cruzi inh: -13; L major viab: -5; DTT redox prof: 0; MPTP block: -2

What do the screens show for `Cc1cnc(C(=O)OCC(=O)c2ccc[nH]2)cn1`?
T cruzi inh: -21; MPTP block: -3

Results for Cc1nn(-c2ccc(NC(=O)c3ccncc3)cc2)c(C)c1Cl ?
Hep lipid drop: -5; T cruzi inh: -9; MPTP block: 80*; Rh123 counter: 79*

What do the screens show for `COc1cccc(-c2csc(N3CCN(C(=O)Nc4ccc(Cl)cc4)CC3)n2)c1`?
Hep lipid drop: -7; T cruzi inh: 4; L major viab: 29; DTT redox prof: -1; MPTP block: 88*; Rh123 counter: 89*

How did Cc1[nH]nc2c1C(CC(C)C)C(C#N)=C(N)O2 (stereo not drawn) do in these assays?
Hep lipid drop: 10; T cruzi inh: -25; MPTP block: 1

How did CCOC(=O)C1(CCc2ccccc2)CCN(Cc2c(O)cccc2OC)CC1 do in these assays?
Hep lipid drop: -66; T cruzi inh: 45; L major viab: 91*; DTT redox prof: -1; MPTP block: 62*; Rh123 counter: 88*

Screening data deposited in PubChem BioAssay by several laboratories.
